From PubChem
CHRM5 agonist = CHRM5 agonism in calcium assay | activation, % at 3 µM | 360,000 tested, 0.19% active | P08912 | CHO-K1 hM5 cells, Fluo-8 calcium fluorescence; 0% DMSO wells, 100% maximal acetylcholine response;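 active = activation above the run's mean over test compounds plus 3 SD, cut at about 23% in these data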;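 note: signal is peak over basal fluorescence ratio across the kinetic read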
CHRM1 antagonist = blocks human M1 muscarinic receptor; P11229; CHO-K1 hM1, Fluo-8 calcium fluorescence, ACh EC80 antagonist; inhibition, % at 3 µM; 360,000 tested, 1.3% active; AID 588852;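 active = percent inhibition above its own plate's cutoff, namely the mean of that plate's compound wells plus 3 SD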;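 note: peak over basal fluorescence ratio during 140 s after agonist addition; 0% = ACh EC80 plus DMSO and 100% = DMSO alone without agonist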
Target sequence (P11229 whole entry, looked up): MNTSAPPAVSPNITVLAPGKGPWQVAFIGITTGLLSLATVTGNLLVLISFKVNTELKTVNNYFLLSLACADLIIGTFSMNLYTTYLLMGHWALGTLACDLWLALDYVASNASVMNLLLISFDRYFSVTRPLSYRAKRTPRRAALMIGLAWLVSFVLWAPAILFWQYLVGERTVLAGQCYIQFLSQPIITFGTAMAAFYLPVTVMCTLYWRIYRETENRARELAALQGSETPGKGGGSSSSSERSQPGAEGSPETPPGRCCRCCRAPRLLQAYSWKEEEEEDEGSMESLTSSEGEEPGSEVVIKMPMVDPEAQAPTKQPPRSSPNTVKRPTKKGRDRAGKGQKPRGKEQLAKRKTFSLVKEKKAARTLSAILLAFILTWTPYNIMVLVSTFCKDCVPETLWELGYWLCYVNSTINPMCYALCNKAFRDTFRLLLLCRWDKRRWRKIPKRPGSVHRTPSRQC
M1 PAM = human CHRM1 positive allosteric modulation; P11229; CHO-K1 hM1, Fluo-8 calcium fluorescence, ACh EC20; 0% = ACh EC20, 100% = maximal ACh; 360,000 tested, 0.088% active; activation, % at 3 µM; AID 588819; in the data active = activation above about 19%, passing the limit was not always enough
CHRM1 agonist = activates human CHRM1 receptor; P11229; CHO-K1 hM1, Fluo-8 calcium fluorescence, agonist mode; 0% DMSO, 100% acetylcholine EC100; activation, % at 3 µM; 360,000 tested, 0.33% active;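 active = activation above the run's mean compound activation plus 3 SD, cut at about 16% in these data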;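 note: peak over basal fluorescence ratio within a 140 s kinetic read after compound addition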
CHRM5 PAM = positive allosteric modulators of human muscarinic M5 receptor | P08912 | CHO-K1 hM5, Fluo-8 calcium, ACh EC20 PAM; 0% = ACh EC20, 100% = ACh EC100 | activation, % at 3 µM | 360,000 tested, 0.3% active | AID 624038;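 active = activation above the run cutoff, the mean activation of all test compounds plus 3 SD, cut at about 18% in these data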
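Probe or stimulus: acetylcholine, EC20 level; Assay system: human M5 receptor in CHO-K1 cells; Schedule: compound preincubation 140 s before EC20 acetylcholine addition; Technique: intracellular calcium via Fluo-8 fluorescence; Dosing: single-point, 3 µM nominal; Read-out basis: percent activation from peak-over-basal fluorescence ratio, scaled EC20-to-EC100 acetylcholine; Repeats: one well per compound, no replicates.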
CHRM5 antagonist = blocks acetylcholine activation of human M5 receptor. P08912. CHO-hM5 cells, Fluo-8 calcium fluorescence, ACh EC80. inhibition, % at 3 µM. 360,000 tested, 0.59% active. AID 624040;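 active = inhibition above a per-plate cutoff, the mean of that plate's test compounds plus 3 SD, cut at about 27% in these data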;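 note: 0% = acetylcholine EC80 with DMSO and 100% = DMSO without agonist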
The depositor's hits bear a star; . = no result shown. In the library only some 2% were active in any assay of this set; here they are far more common.

SMILES	CHRM5 agonist	CHRM1 antagonist	M1 PAM	CHRM1 agonist	CHRM5 PAM	CHRM5 antagonist
CC(C)(C)OC(=O)NCc1ccc(CNC(=O)c2[nH]cnc2C(=O)NCC(=O)OCc2ccccc2)cc1	10.7	43.5*	-20.3	3.5	-35.9	3.6
CCOC(=O)CSc1nnc(CNC(=O)c2cccc(C)c2)n1C	0.1	15.8	-1.5	-1.6	3.0	1.7
O=C(Cc1ccccc1)Nc1nc(-c2ccc(F)c(F)c2)cs1	-4.7	36.9*	-29.7	-7.6	-10.4	1.4
CC(=O)Nc1ccc(NC(=O)c2ccccc2-n2cnnn2)cc1	3.1	-6.6	4.4	1.4	-0.6	5.8
CN1CCN(c2nc3c(c(=O)[nH]c(=O)n3C)n2CCSc2nc3ccccc3s2)CC1	-0.4	-4.1	-6.9	17.6*	-0.2	-1.9
COc1ccc(CC(=O)NCc2nnc(SCC(=O)c3ccc(OC)cc3)n2C)cc1	-3.1	2.3	1.1	-7.8	0.2	9.8
Cc1ccccc1NC(=O)c1cc(S(=O)(=O)N2CCCCC2)ccc1N1CCOCC1	-1.3	-9.7	3.8	-2.8	-4.5	13.7
Cc1ccccc1NC(=O)NCCCN1CCN(C2CCCCC2)CC1	-8.0	-9.6	-3.6	-1.7	0.7	-5.3
O=C(CSc1nnc(Cn2nnc3ccccc32)o1)N(Cc1ccc(Cl)cc1)c1ccccc1	1.7	20.1*	-12.4	1.0	-17.6	29.7*
CN(C)CCCN=C(NO)c1ccc(Cl)cc1Cl	11.6	7.7	-5.8	49.9*	0.2	5.0
CCN(CC)CCNC(=O)c1cc(S(=O)(=O)N2CCc3ccccc32)cn1C	2.2	23.9	-13.6	-6.6	-14.8	18.7
Cc1cccc(NC(=O)CSc2nc3ccccc3c(=O)n2C)c1C	7.1	33.3*	-20.1	1.6	-11.4	14.9
NS(=O)(=O)c1ccc(CCNC(=O)c2cccc(S(=O)(=O)N3CCc4ccccc43)c2)cc1	-1.6	-11.3	3.5	-2.2	-6.8	9.5
COCCNC(=O)C1(C)CCCN(C(=O)c2cccc3ccccc23)C1 (stereo not given)	0.5	2.4	-0.7	0.5	-5.5	29.7*
CCOC(=O)c1[nH]c2ccc(OC)cc2c1C	1.2	-3.2	6.1	-2.9	-3.1	31.8*
CC(C)CNC(=O)NC1(C(F)(F)F)Oc2ccccc2O1	2.0	-5.4	4.5	-6.8	5.3	-0.3
C[C@H]1CN([C@@H](C)CO)C(=O)CCCn2nncc2CO[C@@H]1CN(C)C(=O)Cc1ccccc1	0.8	-5.8	3.7	1.0	-1.6	3.4
COc1ccccc1N1CCN(C(=O)c2ccc(CS(=O)(=O)c3ccccc3OC)o2)CC1	33.5*	11.7	-3.0	17.4*	-16.0	6.6
Cc1scc2c1N(C(=O)CN1CCN(C)CC1)c1ccccc1NC2=O	-1.4	98.0*	-25.7	-6.2	-18.3	98.9*
COC(=O)C(NC(=O)c1ccccc1Cl)(Nc1ncc(S(=O)(=O)c2ccc([N+](=O)[O-])cc2)s1)C(F)(F)F (stereo not given)	32.8*	9.9	1.6	21.9*	-9.7	6.9
O=C1[C@@H](Oc2ccccc2)[C@@H](c2cnc3ccccc3c2)N1c1ccccc1	-2.1	29.9*	-19.8	-10.1	-6.2	-11.5
O=C(CN1C(=O)COc2ccccc21)NCCN1CCOCC1	-1.6	4.0	1.4	-5.5	2.1	4.9
Fc1ccc(CN2CCN(c3ncnc4scc(-c5ccc(F)cc5)c34)CC2)cc1	-6.2	10.9	-5.5	-0.9	-6.2	10.9
Cc1ccc(-n2c(C)nc3c(cnn3-c3ccc(C)c(C)c3)c2=O)cc1C	3.6	9.6	-8.4	-5.2	-4.7	7.3
O=S(=O)(c1ccc(Cl)cc1)c1snnc1-c1ccccc1	-8.3	37.4*	-21.6	-5.6	-21.9	10.1
SMILES	CHRM5 agonist	CHRM1 antagonist	M1 PAM	CHRM1 agonist	CHRM5 PAM	CHRM5 antagonist
CCC(=O)OCCNc1cc(SCCC(=O)OC)c2nonc2c1[N+](=O)[O-]	-4.7	-8.4	3.0	-6.4	-4.7	4.3
C[C@H](O)[C@@H]1C(=O)N2CCc3ccc(-c4ccccc4)cc3[C@@H]2C[C@@H]1N(C)C(=O)NC1CCCCC1	0.2	41.8*	-9.9	-9.5	-4.8	8.5
COC(=O)N(C)C[C@H]1OCc2cnnn2CCCC(=O)N([C@H](C)CO)C[C@H]1C	0.4	-10.8	2.6	0.3	2.5	1.5
S=C1NC[C@H](Cc2ccccc2)N1CC1CCN(CCCC2CCCC2)CC1	-1.6	38.5*	-26.6	-11.2	-15.1	13.9
Cc1cccc(N2CCN(C(=O)C3CC(=O)N(c4ccc5c(c4)OCCO5)C3)CC2C)c1 (stereo not given)	9.7	29.9*	-17.9	2.0	-26.0	0.2
O=C(NCc1nnnn1-c1ccc(F)cc1)c1ccc2c(c1)OCO2	0.6	-9.2	5.8	-3.7	0.6	0.9
CCOc1cccc(CN2CCCC(C(=O)Nc3cccc(-n4cccn4)c3)C2)c1 (stereo not given)	-2.9	4.7	-3.6	-5.2	-1.3	8.6
Cc1ccc(NC(=O)CCNC(=O)c2ccco2)cc1F	-2.0	3.1	-0.1	-5.7	-1.1	12.8
COc1cc(/C=N/NC(=O)CNC(=O)c2ccco2)ccc1O	-4.5	-2.9	-6.9	-3.3	-10.6	27.0*
COc1cccc(CNCCc2c[nH]c3ccccc23)c1OCc1ccccc1	7.8	18.7	-6.4	6.4	-18.9	28.6*
O=C(C(Cc1ccccc1)n1cccc1)N1CCN(Cc2ccccc2)CC1 (stereo not given)	2.5	92.4*	-30.6	-4.9	-12.7	10.7
O=C(CNC(=O)c1nc[nH]c1C(=O)NCC(=O)OCc1ccccc1)OCc1ccccc1	6.3	31.0	-13.9	-3.0	-26.1	21.1
COc1cccc(N(C(=O)c2snc(C(N)=O)c2N)C(C(=O)NCc2ccccc2)c2ccc(O)cc2)c1 (stereo not given)	-0.5	7.1	-2.5	-3.2	-12.2	30.9*
COc1ccc(NC(=O)C2Cc3c(-c4cccc(NC(C)=O)c4)ccnc3O2)cc1 (stereo not given)	2.5	-16.2	4.0	0.5	0.3	-2.0
CC1CCC(C(C)C)C(OC(=O)COC(=O)c2cccn2C)C1 (stereo not given)	-4.2	-3.1	2.0	-4.5	-8.3	-0.9
CC1CCCC(C)N1CCCNC(=O)c1ccc2c(c1)NC(=O)c1ccccc1S2 (stereo not given)	-8.9	83.9*	-24.5	-6.1	2.6	6.9
CN(C)CCC(=O)N1c2ccccc2Sc2ccc(C(F)(F)F)cc21	-22.8	99.0*	-29.2	-8.6	-32.2	100.2*
S=c1[nH]nc(-c2ccncc2)n1/N=C/C(Cl)=C\c1ccccc1	38.0*	10.6	0.9	38.9*	0.5	-12.0
O=C1CSC(c2ccccn2)N1c1ccccc1F (stereo not given)	-1.3	0.1	2.4	-4.0	-6.5	30.3*
